This note sets out measurements from PMC5723703 (Pharmacology Research & Perspectives, 2017).

The EC50 is the concentration that produces a half-maximal response. As a reminder, the Tmax is the time at which the peak concentration occurs.

“And” between values parts separate entries of the source, which are not always exact repeats. Identical values can stand only once. Like-named read-outs stand apart in the source and are kept apart here.

For series [1], the target named is T1, S1P2 receptor (Homo sapiens, UniProt O95136). The format is biochemical.
Series [2] has as its target T2, S1P1 receptor (Homo sapiens, UniProt P21453). Kind of series: Ca2+ mobilization assay. It counts as cell-based. For orientation: Calcium flux is commonly read through the fluorescence of an indicator in the cells.
Series [3] addresses T1, S1P2 receptor. The series is described as follows: Impedance-based analysis of S1P2 receptor signaling in CHO-hS1P2 cells. It counts as cell-based. The settings on record: 0.05-5000 nM.
A further series relates to rat trachea. The series is described as follows: Isometric force development, isolated rat tracheal rings.
The target of the next series is human S1P5 receptor (Homo sapiens, UniProt Q9H228). The format is biochemical.
Series [4] deals with C57BL/6 mice. The series is described as follows: Lymphocyte count and plasma concentration in mice. The settings on record: three repeated doses of 6 mg·kg^‐1·day^‐1, day 0 vs day 2 (data not shown). The format is in vivo, mouse.
For another series, the target named is T3, human S1P4 receptor (Homo sapiens, UniProt O95977).
T3 sequence (O95977 1-384): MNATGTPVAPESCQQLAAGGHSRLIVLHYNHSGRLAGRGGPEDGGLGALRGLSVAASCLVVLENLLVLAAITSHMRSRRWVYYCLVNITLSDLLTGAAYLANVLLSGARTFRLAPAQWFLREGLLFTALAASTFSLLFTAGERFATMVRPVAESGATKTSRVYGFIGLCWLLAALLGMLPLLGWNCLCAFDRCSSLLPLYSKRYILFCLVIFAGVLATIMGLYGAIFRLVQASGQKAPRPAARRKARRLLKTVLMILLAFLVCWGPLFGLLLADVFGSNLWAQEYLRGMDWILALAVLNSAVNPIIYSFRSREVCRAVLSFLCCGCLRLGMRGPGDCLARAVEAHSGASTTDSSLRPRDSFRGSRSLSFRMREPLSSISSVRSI
The format is biochemical. The procedure, abridged: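 Membranes from CHO cells expressing recombinant human S1P4 were used for (35S)-GTPγS binding as a measure of G protein activation. EC50 was fitted with the compound's own maximal response as the top and the no-effect level of the lowest concentration as the bottom.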

In series [5] the test system is Wistar rats. The series is described as follows: In vivo lung function. More on the design: species or system rat. The settings on record: n = 10. The procedure, abridged:
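Male Wistar rats (200-250 g), acclimatised at least 7 days, were unrestrained, conscious and breathing spontaneously in whole-body plethysmograph chambers (calibrated with a 5 mL air injection), one rat per chamber. Baseline was recorded for 120 min. Single oral dosing used 0.25% methylcellulose/0.05% Tween 80 vehicle, followed by recording for 6 h.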

Series [6] concerns the target T2, S1P1 receptor. It counts as biochemical.
The nature of series [7]: Compound concentrations in rat plasma. It counts as in vivo. The conditions noted are these: for plasma concentration at time of maximal lymphocyte count reduction (6 hours): rats.
The test system of series [8] is C57BL/6 mice. Kind of series: Mouse MOG33-55 EAE model with spinal cord histopathology. The format is in vivo. The procedure, abridged: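 EAE was induced in 6-week-old female C57BL/6JOlaHsd mice with 150 μg MOG33-55 in CFA, s.c. into both flanks under isoflurane, plus a pertussis toxin boost. Dosing was 6 mg·kg^‐1·day^‐1 or vehicle (0.25% methylcellulose, 0.05% Tween 80) from day 0 or day 14, with daily scoring 0–5. Spinal cords were taken after saline perfusion, formalin-fixed, and 4 μm sections stained with HE and cresyl violet/Luxol fast blue; naïve mice served as controls.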

Series [9] has as its system Wistar rats. The series is described as follows: Blood lymphocyte count in rats after oral administration. It counts as in vivo, rat.
For a further series, the system named is rat mesenteric arteries. Kind of series: Isometric force development, isolated rat mesenteric arteries. The procedure, abridged: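 After CO₂ euthanasia, two mesenteric artery rings (1.5 mm, 2nd and 3rd branch) were mounted on 20 μm wires in a wire myograph with modified Krebs-Henseleit buffer. Viability was checked with KCl 60 mmol/L. Endothelium was confirmed by acetylcholine (10^-5 mol/L) relaxation of rings precontracted with U46619 (10^-6 mol/L).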

For series [10], the system named is spontaneous hypertensive rats. Kind of series: Blood pressure and heart rate by telemetry in conscious SHR. The format is in vivo, rat.
The target of series [11] is T2, S1P1 receptor. Kind of series: Ca2+ signaling in CHO cells expressing recombinant human S1P1 receptor. It counts as cell-based.
The next series has as its target human S1P3 receptor (Homo sapiens, UniProt Q99500). It counts as biochemical.
Another series concerns human bronchi. Kind of series: Isometric force development, isolated human bronchial rings.
For series [12], the target named is T2, S1P1 receptor. The format is biochemical. The source holds these as a separate data set.
Where [13] appears, read: EC50 hS1P4, (35S)-GTPγS, CHO membranes, geometric mean, n = 2‐4.
[14] abbreviates: percentage of maximal response induced by 1 or 10 μmol·L^‐1 S1P.

T1 sequence (O95136 whole entry): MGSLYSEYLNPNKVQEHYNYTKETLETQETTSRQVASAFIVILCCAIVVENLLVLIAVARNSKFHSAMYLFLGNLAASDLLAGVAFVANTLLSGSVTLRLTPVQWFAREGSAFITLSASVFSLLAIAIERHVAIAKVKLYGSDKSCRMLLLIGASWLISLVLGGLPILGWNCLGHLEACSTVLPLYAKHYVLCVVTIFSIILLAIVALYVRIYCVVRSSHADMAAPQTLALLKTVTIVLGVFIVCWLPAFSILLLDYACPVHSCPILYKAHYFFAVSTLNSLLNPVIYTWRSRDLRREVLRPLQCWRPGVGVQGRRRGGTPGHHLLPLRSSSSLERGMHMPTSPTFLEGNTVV
T2 sequence (P21453 whole entry): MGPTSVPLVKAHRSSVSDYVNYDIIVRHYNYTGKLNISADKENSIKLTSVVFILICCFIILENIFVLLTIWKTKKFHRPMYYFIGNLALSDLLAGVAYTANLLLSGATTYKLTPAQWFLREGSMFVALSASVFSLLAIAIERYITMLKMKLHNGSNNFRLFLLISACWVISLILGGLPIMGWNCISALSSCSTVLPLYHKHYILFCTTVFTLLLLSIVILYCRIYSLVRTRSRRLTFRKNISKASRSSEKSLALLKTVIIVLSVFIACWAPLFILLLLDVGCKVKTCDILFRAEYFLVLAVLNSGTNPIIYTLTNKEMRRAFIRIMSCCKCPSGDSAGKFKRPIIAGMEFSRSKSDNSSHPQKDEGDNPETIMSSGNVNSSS
human S1P3 receptor, sequence (Q99500 whole entry): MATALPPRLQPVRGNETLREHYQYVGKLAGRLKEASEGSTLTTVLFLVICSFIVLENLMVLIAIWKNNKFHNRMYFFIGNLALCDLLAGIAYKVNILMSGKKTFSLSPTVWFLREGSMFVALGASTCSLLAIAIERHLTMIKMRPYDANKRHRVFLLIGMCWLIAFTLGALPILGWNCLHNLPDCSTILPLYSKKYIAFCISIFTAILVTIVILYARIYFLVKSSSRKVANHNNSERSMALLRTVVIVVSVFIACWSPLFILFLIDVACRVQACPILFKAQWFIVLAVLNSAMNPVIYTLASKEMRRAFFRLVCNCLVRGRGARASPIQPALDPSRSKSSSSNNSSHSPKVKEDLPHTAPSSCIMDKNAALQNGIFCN
human S1P5 receptor, sequence (Q9H228 whole entry): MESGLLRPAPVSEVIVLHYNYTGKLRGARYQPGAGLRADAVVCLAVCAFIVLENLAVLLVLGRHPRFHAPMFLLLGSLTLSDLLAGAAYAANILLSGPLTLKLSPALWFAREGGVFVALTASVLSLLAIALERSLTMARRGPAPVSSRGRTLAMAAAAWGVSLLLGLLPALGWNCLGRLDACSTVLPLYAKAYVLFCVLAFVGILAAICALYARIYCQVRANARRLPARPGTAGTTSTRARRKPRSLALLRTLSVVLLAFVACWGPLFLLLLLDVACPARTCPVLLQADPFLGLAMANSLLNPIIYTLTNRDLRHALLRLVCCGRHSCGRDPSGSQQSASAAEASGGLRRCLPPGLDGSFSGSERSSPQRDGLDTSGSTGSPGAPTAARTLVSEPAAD

`CCc1cc(-c2noc(-c3cc(OC)nc(C4CCCC4)c3)n2)cc(C)c1OC[C@@H](O)CO` [Cenerimod, (S)‐3‐(4‐(5‐(2‐cyclopentyl‐6‐methoxypyridin‐4‐yl)‐1,2,4‐oxadiazol‐3‐yl)‐2‐ethyl‐6‐methylphenoxy)propane‐1,2‐diol]: the EC50 at S1P2 receptor [1] is greater than 10 µM; on S1P1 receptor [2] it was 1.04 µM; on human S1P5 receptor, 0.036 µM; at human S1P4 receptor (EC50 S1P4 receptor, (35S)-GTPγS, human recombinant receptor) it was 2.1 µM; at human S1P4 receptor (setting [13]), 2.13 µM; at S1P1 receptor [6], 0.002 µM. Also, the EC50 on S1P1 receptor [11] was 0.124 µM; at human S1P3 receptor, 0.228 µM. For the same compound, the “agonist activity on the S1P2 receptor” value at S1P2 receptor [1] (up to the highest tested concentration (10 μmol·L^‐1)) was “no detectable agonist activity”. On S1P1 receptor [2] (HUVEC), the “fold less potent in Ca^2+ signaling than in (35S)‐GTPγS assays” value is reported as “approximately 500 fold”. For the same compound, the “S1P2 receptor agonist activity in more sensitive (cellular) assays” value on S1P2 receptor [3] is recorded as “no S1P2 receptor agonist activity”. Besides, in the series with rat trachea (highest tested concentration 10 μmol·L^‐1, n = 4), the “contraction of upper and lower rat trachea” value is “complete lack of response”. Besides, at human S1P5 receptor ((35S)-GTPγS EC50 ratio), the “fold less potent on the S1P5 receptor than pFTY720” value amounted to 70 fold. For the same compound, at human S1P5 receptor ((35S)-GTPγS EC50 ratio), the “fold more potent on the S1P5 receptor than the natural ligand S1P” value was “twofold”. The Emax is 65% on human S1P5 receptor (read-out: E max (%) hS1P5), 123% at human S1P4 receptor (read-out: E max (%) hS1P4), 81% at human S1P3 receptor (read-out: E max (%) hS1P3) and 126% on S1P1 receptor [12] (read-out: E max (%) hS1P1). In addition, the compound accumulation entry in the series on C57BL/6 mice [4] is listed as “absence of compound accumulation”. Moreover, the “Penh (index of bronchoconstriction) vs vehicle” value in the series with Wistar rats [5] (100 mg·kg^‐1 p.o., 4 hours evaluation period) is given as “did not increase”. In addition, in series [7] (4 hours after oral administration of 100 mg·kg^‐1, Wistar rats (Penh study)), the plasma concentration is 4.4 ± 0.6 μg·mL^‐1. Besides, in [7] (Wistar, rat, plasma, po), the Tmax came out at 3 h. Further, the “plasma concentration at time of maximal lymphocyte count reduction (6 hours)” value was determined as 41 ± 2 ng·mL^‐1 in [7] (1 mg·kg^‐1 single oral dose) and 869 ± 73 ng·mL^‐1 in series [7] (10 mg·kg^‐1 single oral dose). Further, the “mice completely protected from disease development” value with C57BL/6 mice [8] (6 mg·kg^‐1·day^‐1 from day 0 (preventive), n = 8) is “Five out of eight”. Moreover, the “clinical score reached (maximum reduction), all treated mice” value in the series with C57BL/6 mice [8] (6 mg·kg^‐1·day^‐1 from day 14 (therapeutic), n = 8) was 0.5. Further, the “incidence and severity of spinal cord demyelination” value with C57BL/6 mice [8] (preventive or therapeutic regimen, 6 mg·kg^‐1·day^‐1) was “equally reduced”. The “maximal clinical score of the individual mice that developed disease” value with C57BL/6 mice [8] (preventive treatment 6 mg·kg^‐1·day^‐1, three of eight mice) is 2.5 and 3.0 and 0.5. The “time to reach clinical score of 0.5 after treatment initiation, two mice” value in the series with C57BL/6 mice [8] (therapeutic treatment) is on record as no more than 11 days. Further, in the series on Wistar rats [9], the “single oral dose at which plateau of lymphocyte reduction is reached” value turned out to be 1 mg·kg^‐1. Also, the “time until lymphocyte count returned to predose levels” value in the series with Wistar rats [9] (1 mg·kg^‐1 single oral dose) is no more than 48 h. Besides, the “decrease of blood lymphocyte count” value in the series on Wistar rats [9] (1 mg·kg^‐1 single oral dose, P < .001) is 63 ± 4%. The “blood lymphocyte count after dosing” value in the series on Wistar rats [9] (1 mg·kg^‐1 single oral dose, from 7900 ± 690 before dosing) was found to be 2900 ± 370 lymphocytes/μL. Further, the results for the “time until lymphocyte count returned to physiological levels after the last dose” value in the series with Wistar rats [9] (1 mg·kg^‐1·day^‐1 oral for 7 days (data not shown)) and with Wistar rats [9] (3 mg·kg^‐1·day^‐1 oral for 7 days (data not shown)) were no more than 2 days and no more than 4 days, respectively. The “reduction of blood lymphocyte count at 48 hours” value in the series on Wistar rats [9] (3 mg·kg^‐1 single oral dose) is listed as “more than 40%”. For the same compound, the “reduction of peripheral blood lymphocyte count after 48 hours” value in the series with Wistar rats [9] (10 mg·kg^‐1 single oral dose) is on record as 65 ± 3%. For the same compound, the “contraction of rat mesenteric arteries” value in the series with rat mesenteric arteries (10 μmol·L^‐1, n = 4) was “did not contract”. Further, the “effect on heart rate (HR)” value in series [10] (30 mg·kg^‐1 single oral dose) was “no effect”. In addition, the “decrease of mean arterial blood pressure (MAP)” value in [10] (30 mg·kg^‐1 single oral dose, 48 hours observation period) was found to be 9 ± 3 mmHg. The “fold less active at the S1P3 receptor than S1P” value at human S1P3 receptor ((35S)-GTPγS EC50 ratio) is listed as “at least 2000 fold”. Also, on human S1P3 receptor ((35S)-GTPγS EC50 ratio), the “fold less active at the S1P3 receptor than pFTY720” value was determined as 400 fold. In the series on human bronchi (10 μmol·L^‐1), the “contraction of human bronchi” value is given as “no contraction”. The “fold higher potency on the S1P1 receptor compared to the natural ligand S1P” value at S1P1 receptor [12] ((35S)-GTPγS EC50 ratio) is recorded as 16 fold.

For the compound `CCCCCCCCc1ccc(CCC(N)(CO)CO)cc1` [FTY720, reference compound], in the series with Wistar rats [5] (3 or 10 mg·kg^‐1 p.o. single dose), the “Penh (index of bronchoconstriction) vs vehicle” value is on record as “significant dose‐dependent increases”. The “decrease of heart rate (HR)” value in series [10] (3 mg·kg^‐1 single oral dose) is 26 ± 8 bpm. Moreover, the “increase of mean arterial blood pressure (MAP)” value in series [10] (3 mg·kg^‐1 single oral dose, 48 hours observation period) came to 12 ± 2 mmHg.

On to `CCCCCCCCCCCCC/C=C/[C@@H](O)[C@@H](N)COP(=O)(O)O` [S1P, Sphingosine‐1‐phosphate, reference compound], for which the EC50 at S1P1 receptor [2] amounted to 0.034 µM; at human S1P4 receptor (setting [13]), 0.06 µM; on human S1P3 receptor it was 0.0001 µM. Besides, the “constriction of lower rat trachea” value in the series with rat trachea (1 μmol·L^‐1, in presence of Ca^2+ (2.5 mmol·L^‐1), n = 3) was “induced lower rat trachea constriction”.

For the compound `CCCCCCCOc1ccc(CCC(N)(CO)COP(=O)(O)O)cc1C(F)(F)F` (stereo not drawn) [p-amiselimod (pMT-1303)], the rat trachea constriction entry with rat trachea (lower rat trachea, 1 μmol·L^‐1 and 10 μmol·L^‐1) is “induced effective rat trachea constriction”.

Regarding `CCCCCCCCc1ccc(CCC(N)(CO)COP(=O)(O)O)cc1` (stereo not drawn) [pFTY720, reference compound], the “E max (%) hS1P2” value on S1P2 receptor [1] (setting [14]) amounted to 11%. For the same compound, the “contraction of upper and lower rat trachea” value with rat trachea (10, 100 or 1000 nmol·L^‐1, n = 4) is recorded as “concentration‐dependent contractile response”. For the same compound, the “E max (%) hS1P5” value on human S1P5 receptor (setting [14]) came to 43%. The “E max (%) hS1P4” value at human S1P4 receptor (setting [14]) was 109%. For the same compound, the EC50 on human S1P4 receptor (read-out: EC50 hS1P4, (35S)-GTPγS, CHO membranes, geometric mean, n = 2‐4) turned out to be 0.064 µM. In the series on rat mesenteric arteries (1, 10 or 100 nmol·L^‐1, n = 4), the “contraction of rat mesenteric arteries” value was “concentration‐dependent contraction”. Further, in the series with human bronchi (% of reference contraction to KCl (50 mmol·L^‐1), mean ± SEM, n = 4), the “E max contraction of human bronchi” value was 86.5 ± 20.2%. Further, in the series on human bronchi (mean ± SEM, n = 4), the “pEC50 contraction of human bronchi” value was found to be 6.4 ± 0.5.
